Reference: ChEMBL document CHEMBL4627260, “Optimisation of estrogen receptor subtype-selectivity of a 4-Aryl-4H-chromene scaffold previously identified by virtual screening” (Bioorg Med Chem, 2020)

Tests used:
[1] = molecular target: Estrogen receptor beta (Homo sapiens, UniProt Q92731); assay: Displacement of fluorescent estrogen ligand from recombinant human full length untagged ERbeta expressed in baculovirus infected insect cells incubated in dark for 2 hrs by Beacon single-tube fluorescent polarization assay
[2] = molecular target: T1, Estrogen receptor (Homo sapiens, UniProt P03372); assay: Displacement of fluorescent estrogen ligand from recombinant human full length untagged ERalpha expressed in baculovirus infected insect cells incubated in dark for 2 hrs by Beacon single-tube fluorescent polarization assay
T1 sequence (P03372 whole entry): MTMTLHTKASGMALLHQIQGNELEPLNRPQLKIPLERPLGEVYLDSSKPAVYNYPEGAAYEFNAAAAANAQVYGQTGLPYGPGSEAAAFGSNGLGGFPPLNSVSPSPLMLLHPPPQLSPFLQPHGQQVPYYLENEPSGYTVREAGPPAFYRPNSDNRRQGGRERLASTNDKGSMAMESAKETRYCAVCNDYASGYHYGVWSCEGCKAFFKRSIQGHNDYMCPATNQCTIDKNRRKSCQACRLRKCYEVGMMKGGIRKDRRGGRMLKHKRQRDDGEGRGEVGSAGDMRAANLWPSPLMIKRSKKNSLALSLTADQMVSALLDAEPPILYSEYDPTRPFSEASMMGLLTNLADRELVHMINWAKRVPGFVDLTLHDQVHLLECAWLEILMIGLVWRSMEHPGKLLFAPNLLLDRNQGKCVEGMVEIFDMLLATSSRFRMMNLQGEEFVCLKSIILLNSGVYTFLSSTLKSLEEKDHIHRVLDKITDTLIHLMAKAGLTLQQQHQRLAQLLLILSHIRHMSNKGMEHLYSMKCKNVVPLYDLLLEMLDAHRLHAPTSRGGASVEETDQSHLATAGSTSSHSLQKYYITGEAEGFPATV

[3] = system: MCF7; assay: Antiproliferative activity against human MCF7 cells assessed as inhibition of cell viability after 72 hrs by MTT assay; assay type: functional, cell-based; conditions: MCF7, 72 h
Method in brief: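 MCF-7 cells grown in Eagle's MEM with 10% fetal calf serum, 2 mM L-glutamine, penicillin/streptomycin and 1% non-essential amino acids. Seeded at 2.5×10^4 cells/mL, 24 h at 37 °C, 5% CO2. Dosed from ethanol stocks at 1 nM–100 μM final (vehicle 1% v/v ethanol), 72 h. MTT 1 mg/mL for 2 h in dark, DMSO solubilisation, absorbance 595 nm. Viability relative to vehicle; mean ± S.E.M., at least two experiments in triplicate.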

[4] = system: MCF7; assay: Toxicity in human MCF7 cells assessed as cell death at 10 uM incubated for 72 hrs by LDH assay relative to control; assay type: cell-based; conditions: mcf7, 72 h
Method in brief: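 LDH release assay (CytoTox 96). MCF-7 cells seeded at 1×10^4 cells/well for 24 h, dosed with ethanol vehicle (1% v/v) and incubated 72 h. Medium mixed with substrate for 20 min at room temperature in dark, stopped, absorbance read at 490 nm. Lysis is percent of a lysis-solution control (100% lysis, 45 min); three experiments in triplicate, mean ± SEM.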

[5] = Chemical stability of the compound in pH 7.4 phosphate buffer assessed as half life by HPLC method; assay type: physicochemical
Method in brief: (§1)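 Stock of 5 mg compound in 10 mL mobile phase; 30 μL diluted into 1 mL phosphate buffer (pH 4, 7.4 or 9, British Pharmacopoeia). Injected immediately and sampled at 0, 5, 30, 60, 90, 120 min and 21 h. HPLC with UV detection at 254 nm, acetonitrile:water 80:20 mobile phase, 1 mL/min over 10 min.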

[6] = Chemical stability of the compound in phosphate buffer at pH 4 assessed as compound remaining after 30 mins by HPLC method; assay type: physicochemical; conditions: read-out: Stability; method in brief: as §1
[7] = Chemical stability of the compound in pH 9 phosphate buffer assessed as half life by HPLC method; assay type: physicochemical; method in brief: as §1
[8] = Stability in human plasma assessed as half life by HPLC method; assay type: ADME, cell-free
Method in brief: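 Human blood plasma (2.0 mL) mixed with PBS containing 10% DMSO (1.6 mL) and pre-warmed to 37 °C. Compound added as 400 μL of a 1.0 mg/mL stock. Aliquots of 100 μL quenched in 900 μL acetonitrile, centrifuged and filtered. Sampled every 15 min for 1 h, then hourly to 3 h, plus 24 h. C18 reverse-phase HPLC at 25 °C, H2O:ACN:MeOH mobile phase, 1.0 mL/min.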

Sequence of Estrogen receptor beta (Q92731 whole entry): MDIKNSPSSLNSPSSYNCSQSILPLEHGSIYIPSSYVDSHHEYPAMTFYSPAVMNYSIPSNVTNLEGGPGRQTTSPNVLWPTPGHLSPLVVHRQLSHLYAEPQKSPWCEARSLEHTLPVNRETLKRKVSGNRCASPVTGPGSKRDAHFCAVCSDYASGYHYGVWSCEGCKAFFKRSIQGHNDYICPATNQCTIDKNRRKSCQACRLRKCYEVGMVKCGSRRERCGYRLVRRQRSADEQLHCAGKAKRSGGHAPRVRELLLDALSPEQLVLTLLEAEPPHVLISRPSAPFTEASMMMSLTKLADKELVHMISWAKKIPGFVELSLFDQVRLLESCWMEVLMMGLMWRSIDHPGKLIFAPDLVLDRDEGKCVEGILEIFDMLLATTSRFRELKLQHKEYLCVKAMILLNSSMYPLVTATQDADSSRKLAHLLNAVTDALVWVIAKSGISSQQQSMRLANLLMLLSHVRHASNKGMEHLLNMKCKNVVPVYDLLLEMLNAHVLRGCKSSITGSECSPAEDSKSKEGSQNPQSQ

SMILES	IC50 [1] [µM]	IC50 [2] [µM]	IC50 [3] [µM]	Activity [4] [%]	half-life [5] [h]	remaining at 0.5 h [6] [%]	half-life [7] [h]	half-life [8] [h]
CCOC(=O)C1=C(N)Oc2cc(O)ccc2C1c1ccccc1 (configuration not stated)	0.61	2.36	> 100	–	–	–	–	–
CCOC(=O)C1=C(N)Oc2cc(O)ccc2C1c1ccc(OC)c(OC)c1 (configuration not stated)	–	–	> 100	–	–	–	–	–
N#CC1=C(N)Oc2cc(O)ccc2C1c1ccccc1 (configuration not stated)	8.39	> 10	> 100	–	–	–	–	–
N#CC1=C(N)Oc2cc(O)ccc2C1c1ccc(OCCN2CCCCC2)cc1 (configuration not stated)	10.4	1.47	23.2	–	–	–	–	–
COC(=O)C1=C(N)Oc2cc(O)ccc2C1c1ccccc1 (configuration not stated)	1.59	3.3	10.8	–	–	–	–	–
CCOC(=O)C1=C(N)Oc2cc(O)ccc2C1c1ccc(OCc2ccccc2)cc1 (configuration not stated)	> 100	40.3	4.5	–	–	–	–	–
N#CC1=C(N)Oc2cc(O)ccc2C1c1ccc(OCCN2CCCC2)cc1 (configuration not stated)	> 10	0.89	> 50	–	–	–	–	–
COC(=O)C1=C(N)Oc2cc(O)ccc2C1c1ccc(OCCN2CCCC2)cc1 (configuration not stated)	0.35	0.02	19.6	0	–	–	–	–
CCCCOC(=O)C1=C(N)Oc2cc(O)ccc2C1c1ccc(OCCN2CCCCC2)cc1 (configuration not stated)	2.35	0.03	31.8	–	> 24	32	> 24	> 24
CCOC(=O)C1=C(N)Oc2cc(O)ccc2C1c1ccc(O)cc1 (configuration not stated)	–	–	> 100	–	–	–	–	–
COC(=O)C1=C(N)Oc2cc(O)ccc2C1c1ccc(OCCN2CCOCC2)cc1 (configuration not stated)	0.63	109	> 100	–	–	–	–	–
CC(C)(C)OC(=O)C1=C(N)Oc2cc(O)ccc2C1c1ccc(OCCN2CCCCC2)cc1 (configuration not stated)	0.37	0.09	2.65	–	–	–	–	–
CCOC(=O)C1=C(N)Oc2cc(O)ccc2C1c1ccc(OCCN2CCOCC2)cc1 (configuration not stated)	2.44	0.22	18.8	0	–	–	–	–
CCOC(=O)C1=C(N)Oc2cc(O)ccc2C1c1ccc(OCC)cc1 (configuration not stated)	–	–	> 100	–	–	–	–	–
CCOC(=O)C1=C(N)Oc2cc(O)ccc2C1c1ccc(OCCN2CCCC2)cc1 (configuration not stated)	3.1	1.41	27.3	0	–	–	–	–
CCOC(=O)C1=C(N)Oc2cc(O)ccc2C1c1ccc(OCCN2CCCCC2)cc1 (configuration not stated)	0.06	0.02	8.75	0	> 24	27	> 24	> 24
N#CC1=C(N)Oc2cc(O)ccc2C1c1ccc(OCCN2CCOCC2)cc1 (configuration not stated)	> 50	14	35.3	0	–	–	–	–
CCCCOC(=O)C1=C(N)Oc2cc(O)ccc2C1c1ccc(OCCN2CCCC2)cc1 (configuration not stated)	6.55	0.02	7.73	–	–	–	–	–
COC(=O)C1=C(N)Oc2cc(O)ccc2C1c1ccc(OCCN2CCCCC2)cc1 (configuration not stated)	0.22	0.05	16.2	0	–	–	–	–
COC(=O)C1=C(N)Oc2cc(O)ccc2C1c1ccc(O)cc1 (configuration not stated)	10	0.79	> 100	–	–	–	–	–
CC(C)(C)OC(=O)C1=C(N)Oc2cc(O)ccc2C1c1ccc(OCCN2CCCC2)cc1 (configuration not stated)	0.67	0.01	10	–	–	–	–	–
CC/C(=C(\c1ccccc1)c1ccc(OCCN(C)C)cc1)c1ccccc1 [TAMOXIFEN]	–	–	–	13.4	–	–	–	–
